# Calls of active or inactive are those of the source. The calls are words filed in the database; no cut-off is given here.
# How the values were obtained:
# HT-29 [1] = test: Cytotoxic activity against human HT-29 cells after 48 hrs by MTT assay; type: functional, cell-based; details: HT-29, 48 h
# Outline: (§1)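 MTT assay; log-phase cells seeded at 10^4 cells/well in DMEM, allowed to attach for 24 h at 37 °C, 5% CO2. Compounds dissolved in DMSO/water (1:1) and tested at 0.1–100 µM (1:2 serial dilutions), four replicates per condition. MTT at 0.5 mg/ml final added 4 h before end; dissolved in 0.1 N HCl/isopropanol, A545 read. Untreated cells as 100% growth, blank subtracted; IC50 as mean ± SD of 3–4 independent experiments.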
# LNCaP [2] = test: Cytotoxic activity against human LNCAP cells after 24 hrs by MTT assay; type: functional, cell-based; outline: as §1
# A549 [3] = test: Cytotoxic activity against human A549 cells after 48 hrs by MTT assay; type: functional, cell-based; details: A549, 48 h; outline: as §1
# HT-29 [4] = test: Cytotoxic activity against human HT-29 cells after 24 hrs by MTT assay; type: functional, cell-based; details: HT-29, 24 h; outline: as §1
# MCF7 [5] = test: Cytotoxic activity against human MCF7 cells after 24 hrs by MTT assay; type: functional, cell-based; details: MCF7, 24 h; outline: as §1
# [6] = Inhibition of PI3K/Akt signalling pathway in human A431 cells at cytotoxic IC50 after 24 hrs by immunoblot; type: cell-based; details: A-431
# Outline: (§2)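 Cells dosed at their cytotoxic IC50 and lysed 24 h later (A431 also sampled over time) in ice-cold HEPES pH 7.5 buffer with phosphatase/protease inhibitors and 0.5% Triton X-100. 50 µg protein per lane on 10% SDS–PAGE, transferred to nitrocellulose, blocked in 5% milk/TBS-T. Probed overnight at 4 °C with anti-pAkt (Ser473; 1:1000) and β-actin loading control; HRP secondary, ECL detection. Untreated cells as control.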
# HepG2 [7] = test: Cytotoxic activity against human HepG2 cells after 24 hrs by MTT assay; type: functional, cell-based; details: HepG2, 24 h; outline: as §1
# [8] = Inhibition of PI3K/Akt signalling pathway in human MCF7 cells at cytotoxic IC50 after 24 hrs by immunoblot; type: cell-based; outline: as §2
# HeLa [9] = test: Cytotoxic activity against human HeLa cells after 24 hrs by MTT assay; type: functional, cell-based; outline: as §1
# A-431 [10] = test: Cytotoxic activity against human A431 cells after 24 hrs by MTT assay; type: functional, cell-based; details: A-431, 24 h; outline: as §1
# LNCaP [11] = test: Cytotoxic activity against human LNCAP cells assessed as cell viability at 10 uM after 24 hrs by trypan blue exclusion method; type: functional; details: read-out: Activity
# Outline: (§3)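 Trypan blue exclusion after 24 h compound exposure. Medium collected, attached cells trypsinized and pooled with it, then centrifuged at 1200 rpm for 5 min. Pellet resuspended in PBS with 0.2% trypan blue. 200–300 cells counted per experiment in three separate experiments. Viability is the percentage of viable cells over total cells, taken as the mean.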
# A-431 [12] = test: Cytotoxic activity against human A431 cells assessed as cell viability at 5 uM after 24 hrs by trypan blue exclusion method; type: functional; details: A-431, 24 h, read-out: Activity; outline: as §3
# MCF7 [13] = test: Cytotoxic activity against human MCF7 cells assessed as cell viability at 10 uM after 24 hrs by trypan blue exclusion method; type: functional; details: MCF7, 24 h, read-out: Activity; outline: as §3
# HeLa [14] = test: Cytotoxic activity against human HeLa cells after 48 hrs by MTT assay; type: functional, cell-based; outline: as §1
# A-431 [15] = test: Cytotoxic activity against human A431 cells after 48 hrs by MTT assay; type: functional, cell-based; details: A-431, 48 h; outline: as §1
# HepG2 [16] = test: Cytotoxic activity against human HepG2 cells after 48 hrs by MTT assay; type: functional, cell-based; details: HepG2, 48 h; outline: as §1
# MCF7 [17] = test: Cytotoxic activity against human MCF7 cells after 48 hrs by MTT assay; type: functional, cell-based; details: MCF7, 48 h; outline: as §1
# HeLa [18] = test: Cytotoxic activity against human HeLa cells assessed as cell viability at 10 uM after 24 hrs by trypan blue exclusion method; type: functional; details: read-out: Activity; outline: as §3
# A549 [19] = test: Cytotoxic activity against human A549 cells after 24 hrs by MTT assay; type: functional, cell-based; details: A549, 24 h; outline: as §1
# LNCaP [20] = test: Cytotoxic activity against human LNCAP cells after 48 hrs by MTT assay; type: functional, cell-based; outline: as §1
SMILES,IC50 (HT-29 [1]),IC50 (LNCaP [2]),IC50 (A549 [3]),IC50 (HT-29 [4]),IC50 (MCF7 [5]),inhibition [6],IC50 (HepG2 [7]),inhibition [8],IC50 (HeLa [9]),IC50 (A-431 [10]),viability at 10 µM (LNCaP [11]),viability at 5 µM (A-431 [12]),viability at 10 µM (MCF7 [13]),IC50 (HeLa [14]),IC50 (A-431 [15]),IC50 (HepG2 [16]),IC50 (MCF7 [17]),viability at 10 µM (HeLa [18]),IC50 (A549 [19]),IC50 (LNCaP [20])
C#Cc1cccc(C#CC(=O)[C@H]2CC[C@H]3[C@@H]4CC=C5C[C@@H](O)CC[C@]5(C)[C@H]4CC[C@]23C)c1,> 50 µM,19.1 µM,20.2 µM,> 50 µM,11.2 µM,Active,42.6 µM,Active,> 50 µM,4.85 µM,90.3%,0%,0%,> 50 µM,1.52 µM,17.9 µM,5.15 µM,93.2%,> 50 µM,16.9 µM
Cc1cc(C)c(C#CC(=O)[C@H]2CC[C@H]3[C@@H]4CC=C5C[C@@H](O)CC[C@]5(C)[C@H]4CC[C@]23C)cc1C,> 50 µM,> 50 µM,> 50 µM,> 50 µM,39 µM,–,> 50 µM,–,> 50 µM,39.3 µM,–,–,–,32.4 µM,12.5 µM,48.6 µM,7.78 µM,–,> 50 µM,46.2 µM
COc1ccc(C#CC(=O)[C@H]2CC[C@H]3[C@@H]4CC=C5C[C@@H](O)CC[C@]5(C)[C@H]4CC[C@]23C)cc1,> 50 µM,> 50 µM,> 50 µM,> 50 µM,> 50 µM,–,> 50 µM,–,> 50 µM,> 50 µM,–,–,–,26.7 µM,> 50 µM,> 50 µM,> 50 µM,–,> 50 µM,47.6 µM
Cc1cc(C#CC(=O)[C@H]2CC[C@H]3[C@@H]4CC=C5C[C@@H](O)CC[C@]5(C)[C@H]4CC[C@]23C)ccc1F,26.7 µM,> 50 µM,28.2 µM,> 50 µM,17.6 µM,–,> 50 µM,–,> 50 µM,> 50 µM,–,–,–,> 50 µM,> 50 µM,> 50 µM,11.3 µM,–,40.1 µM,38.4 µM
C[C@]12CC[C@H](O)CC1=CC[C@@H]1[C@@H]2CC[C@]2(C)C(=O)CC[C@@H]12 [PRASTERONE],> 50 µM,> 50 µM,47.8 µM,> 50 µM,> 50 µM,–,> 50 µM,–,> 50 µM,> 50 µM,–,–,–,> 50 µM,> 50 µM,> 50 µM,> 50 µM,–,47.8 µM,> 50 µM

# Reference: ChEMBL document CHEMBL3352373, “Design and synthesis of 21-alkynylaryl pregnenolone derivatives and evaluation of their anticancer activity” (Bioorg Med Chem, 2014)
